Calls of active or inactive are those of the source. The calls are words filed in the database; no cut-off is given here.

Series [1] can be described thus: Selectivity index, ratio of CC50 for cytotoxicity against human U2OS cells to IC50 for Trypanosoma cruzi Y Tc2 amastigotes infected in human U2OS cells. The series is classed as toxicity, cell-based. The settings on record: read-out: Ratio CC50/IC50. The gist of the method: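 Ratio of U2OS CC50 to Y-strain amastigote IC50, both from the same 72 h Draq5-stained HCS assay in infected U2OS cells (2-fold series up to 200 μM, 1% DMSO).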

A short description of series [2]: Cytotoxicity against human U2OS cells assessed as reduction in cell viability. The series is classed as cell-based.
The subject of series [3] is Trypanosoma cruzi. Kind of series: Antitrypanosomal activity against Trypanosoma cruzi Y Tc2 amastigotes infected in human U2OS cells at 0.39 uM after 72 hrs by Draq5 staining based HCS analysis. The series is classed as functional, organism-based.
In series [4] the test system is Trypanosoma cruzi. Kind of series: Antitrypanosomal activity against Trypanosoma cruzi Colombiana Tc1 epimastigotes measured after 72 hrs. It counts as functional, organism-based. As to conditions: for IC50: Trypanosoma cruzi, Colombiana, 72 h. The procedure, abridged:
(§1)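 Exponentially growing epimastigotes (1.0*10^7 parasites/mL) cultured in LIT-FCS medium with compound from 0.4 to 300.0 µM, added from DMSO stock (DMSO ≤1.0%), 72 h at 28 °C. Viable parasites read by absorbance at 562 nm. PGI computed against untreated culture after subtracting compound/medium blanks. IC50 from sigmoid dose-response fit using at least six concentrations. Triplicates, at least two independent experiments.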

The test system of series [5] is Trypanosoma cruzi. Kind of series: Potency index, ratio of benznidazole IC50 to compound IC50 for antitrypanosomal activity against Trypanosoma cruzi Y Tc2 amastigotes infected in human U2OS cells. It counts as functional.
The next series relates to U2OS. Kind of series: Cytotoxicity against human U2OS cells assessed as effect on cell morphology at 1.56 uM after 72 hrs by HCS analysis. The series is classed as cell-based.
Series [6] deals with Trypanosoma cruzi. Kind of series: Antitrypanosomal activity Trypanosoma cruzi Bug 2149 cl10 Tc5 epimastigotes measured after 72 hrs. The series is classed as functional, organism-based. As to conditions: for IC50: Trypanosoma cruzi, Bug 2149 cl10, CL1-0, 72 h. The procedure, abridged:
(§2)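 Exponentially growing epimastigotes (1.0*10^7 parasites/mL) cultured in LIT-FCS medium with compound from 0.4 to 300.0 µM, added from DMSO stock (DMSO ≤1.0%), 72 h at 28 °C. PGI computed against untreated culture after subtracting compound/medium blanks. IC50 from sigmoid dose-response fit using at least six concentrations. Triplicates, at least two independent experiments.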

Series [7] deals with Trypanosoma cruzi. Kind of series: Antitrypanosomal activity against Trypanosoma cruzi Colombiana Tc1 trypamastigotes infected in monkey LLC-MK2 cells assessed as inhibition of parasite viability by measuring motility at 1 uM after 20 hrs by light microscopic method relative to control. The settings on record: LLC-MK2, 20 h. It counts as functional. The gist of the method: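 Colombiana trypomastigotes, centrifuged at 7,000 rpm at 4 °C, resuspended at 10^6/mL in DME with 2% FCS. Exposed to 1 μM compound, 0.5% DMSO final, 20 h at 37 °C, 5% CO2. Viability judged by motility under light microscope. Live parasites counted in a Neubauer chamber. % inhibition relative to drug-free control. Two independent experiments.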

Series [8] relates to Trypanosoma cruzi. Kind of series: Antitrypanosomal activity Trypanosoma cruzi Y Tc2 epimastigotes measured after 72 hrs. As to conditions: for IC50: Trypanosoma cruzi, Y, 72 h. It counts as functional, organism-based. The procedure, abridged: as §1
The subject of series [9] is Trypanosoma cruzi. Kind of series: Antitrypanosomal activity against Trypanosoma cruzi Y Tc2 amastigotes infected in human U2OS cells at 1.56 uM after 72 hrs by Draq5 staining based HCS analysis. The series is classed as functional, organism-based.
Series [10] concerns Trypanosoma cruzi. Kind of series: Antitrypanosomal activity against Trypanosoma cruzi Y Tc2 amastigotes infected in human U2OS cells up to 200 uM after 72 hrs by Draq5 staining based HCS analysis relative to control. It counts as functional. The gist of the method: (§3)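 U2OS cells (700/well, high-glucose DME, 10% FBS) seeded and incubated 24 h. Then infected with 2,800 Y-strain trypomastigotes harvested from LLC-MK2 cells. On day 3, 14-point 2-fold dilutions added, top 200 μM, 1% DMSO, 72 h. Fixed in 4% PFA, Draq5 stained, imaged at 20x. Infection ratio normalized to DMSO-mock infected and uninfected controls. IC50 by sigmoidal variable-slope fit. Doublets, duplicate experiments.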

The test system of series [11] is Trypanosoma cruzi. Kind of series: Antitrypanosomal activity against Trypanosoma cruzi Silvio X10 cl1 Tc1 epimastigotes measured after 72 hrs. The series is classed as functional, organism-based. As to conditions: for IC50: Trypanosoma cruzi, Silvio X10 cl1, 72 h. The procedure, abridged: as §2
Series [12] has as its system Trypanosoma cruzi. Kind of series: Antitrypanosomal activity against Trypanosoma cruzi Y Tc2 amastigotes infected in human U2OS cells after 72 hrs by Draq5 staining based HCS analysis. The series is classed as functional, organism-based. The procedure, abridged: as §3
In series [13] the test system is Trypanosoma cruzi. Kind of series: Potency index, ratio of benznidazole IC50 to compound IC50 for antitrypanosomal activity against Trypanosoma cruzi Colombiana Tc1 epimastigotes. It counts as functional.

Turning to `CCCCCCCc1ccc(C(=O)N/N=C/c2ccc([N+](=O)[O-])o2)cc1`, the selectivity ratio in series [1] is over 244. The CC50 in series [2] is over 200000 nM. In the series with Trypanosoma cruzi [3], the outcome was inactive. The log1/IC50 in the series with Trypanosoma cruzi [4] worked out at 5.98; with Trypanosoma cruzi [6] it was 6.17; in the series with Trypanosoma cruzi [8], 5.86; with Trypanosoma cruzi [11] it was 5.7. Besides, the IC50 worked out at 1050 nM in the series on Trypanosoma cruzi [4]; 670 nM in the series on Trypanosoma cruzi [6]; 1370 nM in the series on Trypanosoma cruzi [8]; 1980 nM in the series with Trypanosoma cruzi [11]; 820 nM in the series on Trypanosoma cruzi [12]. The “Ratio IC50” value in the series with Trypanosoma cruzi [5] amounted to 70. The Activity result in the series on U2OS is “Non-Toxic”. Further, the inhibition at 1 µM in the series on Trypanosoma cruzi [7] was 98.5%. The outcome with Trypanosoma cruzi [9] was Active. The same molecule came in with an Emax in the series with Trypanosoma cruzi [10] of 103%.
On to `CCCCNc1ccc(C(=O)N/N=C/c2ccc([N+](=O)[O-])o2)cc1`, for which the selectivity ratio in [1] is 34.4. Besides, the cytotoxic concentration (CC50) in [2] turned out to be 12000 nM. Further, the log1/IC50 was determined as 5.4 in the series on Trypanosoma cruzi [4], 5.35 in the series on Trypanosoma cruzi [6], 5.47 with Trypanosoma cruzi [8] and 5.36 in the series with Trypanosoma cruzi [11]. The concentration for half-maximal inhibition (IC50) was 3940 nM in the series with Trypanosoma cruzi [4] and 350 nM in the series with Trypanosoma cruzi [12]. Further, in the series on Trypanosoma cruzi [10], the Emax was 102%.
Turning to `O=C(N/N=C/c1ccc([N+](=O)[O-])o1)c1ccc2ccccc2c1`, in series [1], the selectivity ratio stood at 34.3. Also, the cytotoxic concentration (CC50) in series [2] came out at 64200 nM. Also, the log1/IC50 with Trypanosoma cruzi [4] is 5.12; in the series on Trypanosoma cruzi [6], 5; in the series with Trypanosoma cruzi [8], 5.15; with Trypanosoma cruzi [11], 5.02. In addition, the IC50 was 7580 nM in the series on Trypanosoma cruzi [4]; 9900 nM in the series on Trypanosoma cruzi [6]; 7150 nM in the series with Trypanosoma cruzi [8]; 9590 nM with Trypanosoma cruzi [11]; 1870 nM in the series with Trypanosoma cruzi [12]. This molecule displayed an Emax in the series on Trypanosoma cruzi [10] of 97%.
For the molecule `CCCCCC1CCC(C(=O)N/N=C/c2ccc([N+](=O)[O-])o2)CC1` (stereo unspecified), the selectivity ratio in [1] was over 120. Besides, the CC50 in series [2] is over 200000 nM. Also, the log1/IC50 in the series with Trypanosoma cruzi [4] came to 5.83; in the series with Trypanosoma cruzi [6] it was 5.9; in the series on Trypanosoma cruzi [8] it was 5.6; in the series with Trypanosoma cruzi [11], 5.64. Besides, the IC50 with Trypanosoma cruzi [4] came out at 1470 nM; in the series with Trypanosoma cruzi [6], 1270 nM; in the series with Trypanosoma cruzi [8], 2500 nM; in the series with Trypanosoma cruzi [11], 2300 nM; in the series on Trypanosoma cruzi [12], 1660 nM. Further, the inhibition at 1 µM with Trypanosoma cruzi [7] is 98.5%. Further, the Emax in the series with Trypanosoma cruzi [10] stood at 103%.
Turning to `CCOC(=O)N/N=C/c1ccc([N+](=O)[O-])o1`, the log1/IC50 in the series on Trypanosoma cruzi [4] amounted to 5.15; with Trypanosoma cruzi [6] it was 5.16; with Trypanosoma cruzi [8] it was 5.03; with Trypanosoma cruzi [11], 4.95. In addition, the IC50 came to 7070 nM in the series on Trypanosoma cruzi [4], 6920 nM in the series on Trypanosoma cruzi [6], 9280 nM in the series with Trypanosoma cruzi [8] and 11300 nM in the series with Trypanosoma cruzi [11]. The “Ratio IC50” value in the series with Trypanosoma cruzi [13] is 25 - 30.
As to `CCCCOc1ccc(C(=O)N/N=C/c2ccc([N+](=O)[O-])o2)cc1`, in series [1], the selectivity ratio was found to be 31.9. Moreover, the 50% cytotoxic concentration (CC50) in [2] came out at 46600 nM. Further, the log1/IC50 came out at 5.54 in the series on Trypanosoma cruzi [4], 5.37 with Trypanosoma cruzi [6], 5.46 in the series on Trypanosoma cruzi [8] and 5.29 in the series with Trypanosoma cruzi [11]. Besides, the IC50 in the series with Trypanosoma cruzi [4] was determined as 2860 nM; with Trypanosoma cruzi [12] it was 1460 nM. Besides, in the series with Trypanosoma cruzi [10], the maximum response (Emax) came to 115%.
Take `O=C(N/N=C/c1ccc([N+](=O)[O-])o1)c1ccc(-c2ccccc2)cc1`: in series [1], the selectivity ratio amounted to 154. In [2], the CC50 came to 109000 nM. Further, the log1/IC50 is recorded as 5.51 in the series with Trypanosoma cruzi [4], 5.74 in the series with Trypanosoma cruzi [6], 5.93 with Trypanosoma cruzi [8] and 5.71 in the series on Trypanosoma cruzi [11]. Moreover, the half-maximal inhibitory concentration (IC50) in the series on Trypanosoma cruzi [4] was 3060 nM; with Trypanosoma cruzi [12], 710 nM. The maximum response (Emax) with Trypanosoma cruzi [10] is 97.8%.
On to `CCCCCc1ccc(C(=O)N/N=C/c2ccc([N+](=O)[O-])o2)cc1`, for which the selectivity ratio in [1] was over 208. In series [2], the CC50 was over 200000 nM. Besides, the log1/IC50 is reported as 5.75 in the series with Trypanosoma cruzi [4], 5.7 in the series with Trypanosoma cruzi [6], 5.59 in the series on Trypanosoma cruzi [8] and 5.42 in the series on Trypanosoma cruzi [11]. Moreover, the IC50 in the series on Trypanosoma cruzi [4] was 1760 nM; in the series with Trypanosoma cruzi [6], 1990 nM; in the series with Trypanosoma cruzi [8], 2550 nM; in the series with Trypanosoma cruzi [11], 3770 nM; in the series with Trypanosoma cruzi [12] it was 960 nM. The “Ratio IC50” value in the series on Trypanosoma cruzi [5] turned out to be 70. For the same molecule, in the series with Trypanosoma cruzi [7], the inhibition at 1 µM stood at 98.5%. Further, the maximal response (Emax) with Trypanosoma cruzi [10] worked out at 104%.
As to `CCCCCCCOc1ccc(C(=O)N/N=C/c2ccc([N+](=O)[O-])o2)cc1`, the selectivity ratio in series [1] was over 227. Moreover, in series [2], the CC50 was over 200000 nM. The log1/IC50 in the series with Trypanosoma cruzi [4] was 5.96; in the series on Trypanosoma cruzi [6], 6.07; with Trypanosoma cruzi [8] it was 5.83; in the series on Trypanosoma cruzi [11], 5.7. For the same molecule, the 50% inhibitory concentration (IC50) in the series with Trypanosoma cruzi [4] was found to be 1090 nM; with Trypanosoma cruzi [6], 850 nM; in the series on Trypanosoma cruzi [8], 1470 nM; in the series with Trypanosoma cruzi [11], 1990 nM; in the series with Trypanosoma cruzi [12], 880 nM. The “Ratio IC50” value in the series on Trypanosoma cruzi [5] is 70. Besides, in the series with Trypanosoma cruzi [7], the inhibition at 1 µM is 98.5%. Further, in the series with Trypanosoma cruzi [10], the Emax came to 98.3%.
In the case of `CC1CS(=O)(=O)CCN1/N=C/c1ccc([N+](=O)[O-])o1` (stereo unspecified) [NIFURTIMOX], the selectivity ratio in series [1] came out at 16.4. For the same molecule, the CC50 in series [2] is 85200 nM. Moreover, the log1/IC50 is given as 5 in the series on Trypanosoma cruzi [4], 5.14 in the series with Trypanosoma cruzi [6], 4.89 with Trypanosoma cruzi [8] and 5.22 with Trypanosoma cruzi [11]. Further, the 50% inhibitory concentration (IC50) with Trypanosoma cruzi [4] turned out to be 9930 nM; with Trypanosoma cruzi [12], 5180 nM. In the series on Trypanosoma cruzi [7], the inhibition at 1 µM came out at 7.3%. In the series on Trypanosoma cruzi [10], the maximal effect (Emax) worked out at 96.6%.

For the origin of these results see ChEMBL document CHEMBL4145444, “Investigating the structure-activity relationships of N'-[(5-nitrofuran-2-yl) methylene] substituted hydrazides against Trypanosoma cruzi to design novel active compounds” (Eur J Med Chem, 2018).
